MrgX1 antag – antagonists of human MrgX1 receptor, primary screen, HEK293 cells, Fluo-4 calcium flux | BAM8-22 antagonism; stronger effect = lower value | B-score at 10 µM | 310,000 compounds, 1.3% hits | AID 588676, 2011;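 active = calcium-response B-score plate-corrected more than 3 library SD below zero, starting fluorescence within 5 deviations, no agonist response on first addition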;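 also: peak minus trough fluorescence over baseline after final BAM8-22 challenge near maximal dose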
RGS4 pot – RGS4 potentiators or activators, primary screen, cell-based, HEK293 M3R inducible RGS4, calcium flux. carbachol calcium flux Fluo4; stronger effect = lower value. B-score at 10 µM. 310,000 compounds, 0.92% hits;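 active = B-score of the integrated calcium signal more than 4 SD below the library mean, with starting fluorescence not abnormally high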;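 also: negative B-score means reduced calcium response which marks RGS4 activation or potentiation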
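Test system: HEK293 cells with stable M3R and inducible RGS4; also added: carbachol at ECmax as muscarinic agonist stimulus; schedule: dye loading 30 min 37 °C, buffer rest 30 min RT; technique: kinetic calcium fluorescence imaging with Fluo4-AM dye, 2 µM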
RGS4 inh – RGS4 inhibitors, primary screen, cell-based, HEK293 M3R inducible RGS4, calcium flux; Regulator of G-protein signaling 4 (Homo sapiens), P49798; Fluo-4 calcium flux; stronger effect = higher value; triggered by carbachol at its EC20; B-score at 10 µM; 310,000 compounds, 0.45% hits; AID 463165, 2010;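 active = B-score, a plate-corrected calcium signal, over three deviations above library mean, with baseline fluorescence within five deviations of library mean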;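 also: RGS4 expression induced by doxycycline in cells with stable M3 receptor; B-score is computed from the integrated fluorescence ratio over baseline after carbachol; higher B-score means a larger calcium signal and so more RGS4 inhibition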
Target sequence (P49798 whole entry, looked up): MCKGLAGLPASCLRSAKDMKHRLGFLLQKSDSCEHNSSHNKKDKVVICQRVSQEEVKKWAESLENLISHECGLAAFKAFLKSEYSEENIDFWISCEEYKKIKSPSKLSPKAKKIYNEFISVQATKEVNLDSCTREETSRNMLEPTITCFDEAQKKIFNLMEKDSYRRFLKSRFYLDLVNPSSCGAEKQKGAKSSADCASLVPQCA
MrgX1 agonist – agonists of human MrgX1 receptor, primary screen, HEK293 cells, Fluo-4 calcium flux; Fluo-4 calcium fluorescence, agonist mode; stronger effect = higher value; B-score at 10 µM; 310,000 compounds, 0.44% hits; AID 588627, 2011;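 active = calcium response B-score plate-corrected fluorescence ratio at least 3 library SD, with starting fluorescence B-score inside 5 SD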
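Assay system: MrgX1-expressing HEK293 cells / Amount: fifteen thousand cells per well / Doses: test compound in the initial addition of three / Timing: cells plated overnight, dye loaded 0.5 h 37 °C, 0.5 h room temperature / Technique: kinetic calcium dye fluorescence, Fluo-4 NW / Control set: positive and negative controls per plate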
MrgX1 allo act – positive allosteric modulators of MrgX1, primary screen, HEK293 cells, Fluo-4 calcium flux; Mas-related G-protein coupled receptor member X1 (Homo sapiens), Q96LB2; FDSS; stronger effect = higher value; B-score at 10 µM; 310,000 compounds, 0.63% hits; AID 588675, 2011;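 active = plate-corrected calcium response at least 3 library SD above typical, normal starting fluorescence, not activating the receptor alone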;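 also: compound read alongside a low EC10 to EC30 dose of BAM8-22 agonist; peak minus trough fluorescence over baseline measured at the second addition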
MrgX1 allo conf – MrgX1 positive allosteric modulators, duplicate retest, confirmation, HEK293 cells, Fluo-4 calcium flux; shares compounds with MrgX1 allo act; Fluo-4 calcium fluorescence, FDSS; activation (ratio percentage), % at 10 µM; 1,200 compounds, 13% hits;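 active = ratio at least 3 SD above the weak peptide control, stable starting fluorescence, no direct agonism earlier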;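 also: compound followed by low BAM8-22 agonist challenge near EC20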
HEK293 Ca flux – nonspecific calcium signal in parental HEK293, confirmation, counter-screen for MrgX1 antagonist project, parental HEK293 cells, Fluo-4 calcium flux; shares compounds with MrgX1 antag; Fluo-4 calcium fluorescence, FDSS; fluorescence ratio F(max-min)/F0 at 10 µM; 4,000 compounds, 2% hits;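 active = duplicate-averaged calcium fluorescence ratio at least three times the standard deviation of buffer wells, a nonspecific response in parental cells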
HEK293 Ca counter – calcium response in parental HEK293 cells, primary screen, counter-screen for MrgX1 allosteric activator project, cell-based, Fluo-4 calcium flux, duplicate; shares compounds with MrgX1 antag; Fluo-4 fluorescence ratio; stronger effect = higher value; fluorescence ratio F(max-min)/F0 at 10 µM; 4,000 compounds, 0.4% hits;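 active = calcium fluorescence ratio, averaged over duplicates, at least 3 SD of the buffer-well ratio, meaning a nonspecific response in receptor-free cells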;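 also: untransfected parental HEK293 lacking MrgX1 used as counterscreen for MrgX1 allosteric activators; fluorescence change taken during the second addition on a kinetic imager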
HEK293 Ca cntr2 – calcium response in parental HEK293 cells, primary screen, counter-screen for MrgX1 agonist project, cell-based, Fluo-4 calcium flux, duplicate, agonist mode. fluorescence ratio F(max-min)/F0 at 10 µM. AID 624115, 2012. shares compounds with MrgX1 antag. 4,000 compounds, 8.7% hits. Fluo-4 calcium fluorescence (FDSS); stronger effect = higher value;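 active = calcium fluorescence ratio at least three times the spread of buffer wells, meaning a non-specific response in parental cells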
Active calls of the source: *; i = inactive; . = no result shown. The list is not random: actives were taken first. Their share in the collection is about 3.5%.

SMILES	MrgX1 antag	RGS4 pot	RGS4 inh	MrgX1 agonist	MrgX1 allo act	MrgX1 allo conf	HEK293 Ca flux	HEK293 Ca counter	HEK293 Ca cntr2
CCN1CCN(CC(=O)Nc2ccc(Cl)c(Cl)c2)C(=O)C1=O	i	i	i	i	7.7*	i	i	i	i
Cc1nn(Cc2noc(C(=O)NCc3ccccn3)n2)c(C)c1Br	i	i	i	i	i	.	.	.	.
O=c1c(-c2ccc3c(c2)OCCO3)coc2cc(O)cc(O)c12	i	i	i	i	i	.	.	.	.
O=C(CCn1c(=S)oc2ccccc21)NC1CCCCCC1	i	i	i	i	7*	i	i	i	i
Cc1cc(C)c(C(N)=O)c(Nc2cccc(Cl)c2)n1	i	i	i	i	i	.	.	.	.
Cc1nnc(SCC(=O)Nc2cc(-c3cc(C)c(C)cc3C)nn2-c2ccccc2)s1	i	i	i	i	i	.	.	.	.
CCN(CC)S(=O)(=O)c1cccc(NC2=NCC(C)S2)c1 (configuration not stated)	i	i	i	i	9.1*	i	i	i	i
O=C(Nc1nc(-c2ccccc2)cs1)c1ccco1	i	i	i	i	i	.	.	.	.
Cc1ccc(CN(C)C(=O)c2cc(COc3ccc(F)cc3Cl)on2)o1	i	i	i	i	i	.	.	.	.
O=C(CSc1nc2ccccc2c(=O)n1-c1ccc(OC(F)F)cc1)NCc1cccs1	i	i	i	i	i	.	.	.	.
Cc1ccc(Nc2cc(-n3cccn3)ncn2)c(C)c1	i	i	i	i	14*	i	i	i	i
O=C(CCc1ccccc1)N1CCN(c2ccc(F)cc2)CC1	i	i	i	i	8.9*	i	i	i	i
CCCN1CCN(CCCNC(=O)c2cc3c(=O)oc4ccc(C)cc4c3s2)CC1	i	i	i	i	i	.	.	.	.
COc1ccc2[nH]c(=O)c(CN(Cc3nnnn3Cc3ccco3)C3CCCCC3)cc2c1	i	i	i	i	9.3*	i	i	i	i
CN(C)CC/C=C1/c2ccccc2CS(=O)(=O)c2ccccc21	i	i	i	i	i	.	.	.	.
COc1ccc(N(C(=O)COc2cccc(C)c2)S(=O)(=O)c2ccc(C)cc2)cc1	i	i	i	i	18*	i	i	i	i
Cc1cc(NC(=O)c2cccc(C)c2[N+](=O)[O-])no1	i	i	i	i	i	.	.	.	.
CS(=O)(=O)c1ccc2nc(NC(=O)C3COc4ccccc4O3)sc2c1 (configuration not stated)	i	i	i	i	6.6*	i	i	i	i
O=C(COC(=O)C12CC3CC(CC(C3)C1)C2)Nc1ccccc1F	i	i	i	i	13*	i	i	i	i

Bioassay records deposited in PubChem BioAssay by Johns Hopkins Ion Channel Center.
